The text below walks through data of paper PMC12219203 (Nature Communications, 2025).

In series [1] the test system is RAW264.7 cells. As to the kind of experiment: Cytokine expression in RAW264.7 macrophages. It counts as cell-based, mouse. As to conditions: GM 1-4 mM, M 4 mM, 24 h. An outline of the steps:
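RAW264.7 cells were kept in high-glucose IMDM with HEPES, 5% heat-inactivated FBS and penicillin/streptomycin at 37 °C, 5% CO2. They were exposed to test compounds for 24 h (n = 4). Total RNA was extracted with a column kit, and TNF-α and IL-6 transcripts were quantified by RT-qPCR using the 2-ΔΔCt method, normalised to β-act.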

The target of series [2] is NOD1 (Homo sapiens, UniProt Q9Y239). Put plainly: HEK-Blue NOD1 SEAP reporter assay. It counts as cell-based. As to conditions: GM, M 20 μM; 18 h. A digest of the protocol:
(§1)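 HEK-Blue hNod1 or hNod2 cells were seeded at 50,000 cells/well in DMEM/10% FBS without selection antibiotics and stimulated at once for 18 h (n = 3). Supernatant was mixed 1:4 with Quanti-Blue and incubated 6 h at 37 °C, and absorbance was read at 620 nm. Values were blanked against water-treated wells, and the respective parental Null cell readouts were subtracted.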

Series [3] concerns WT bone-marrow-derived macrophages (BMDMs). Put plainly: Cytokine gene expression in WT BMDMs. The conditions noted are these: GM 2-8 mM, M 8 mM. The class given is cell-based, mouse. An outline of the steps: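 Marrow was flushed from the femur and tibia of female SPF C57BL/6J mice and red cells were lysed (NH4Cl/KHCO3). Cells at 200,000 cells/mL were differentiated for 6 days in IMDM with 20 ng/mL GM-CSF or 10% L929 supernatant, then switched to serum-free IMDM. Test compounds were added for 24 h (n = 3). Cytokine transcripts were measured by RT-qPCR (2-ΔΔCt, normalised to β-act).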

Series [4] relates to NOD2. Put plainly: HEK-Blue NOD2 SEAP reporter assay. As to conditions: MDP, M-AE 200 nM; GM, M 20 μM; 18 h. It counts as cell-based, human. An outline of the steps: as §1
(In a reporter assay the amount or activity of a reporter protein is the signal.)

For series [5], the system named is Tlr4-/- BMDMs. Put plainly: Cytokine secretion by Tlr4-/- BMDMs. The class given is cell-based, mouse. The conditions noted are these: ELISA, 24 h; GM 4 mM, MDP 0.4 mM, LPS 100 ng/mL, CpG 100 nM. A digest of the protocol:
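Murine BMDMs were differentiated 6 days in complete medium with 20 ng/mL GM-CSF or 10% L929 supernatant, then switched to serum-free IMDM and stimulated 24 h. Mouse TNF-α and IL-6 in culture supernatants were quantified by sandwich ELISA. Samples were prediluted in 1% BSA in PBS, pH 7.4, where needed.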
Background: In an ELISA, binding on a coated surface is turned into a signal by an enzyme label.

In series [6] the test system is RAW-Dual cells. Put plainly: TNF-α secretion by RAW-Dual WT cells, with or without TLR inhibitors. It counts as cell-based, mouse. The conditions noted are these: inhibitor 10 μM, 1 h pre-incubation, then GM 2 mM, 24 h; ELISA. A digest of the protocol: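 RAW-Dual cells were seeded at 100,000 cells/well and pre-incubated 1 h with 10 μM TLR2 (CU_CPT22), TLR4 (TAK-242) or TLR7/9 (AT791) inhibitor. They were then stimulated with 2 mM test compound for 24 h. Supernatants were cleared at 16,000 × g and TNF-α was measured by sandwich ELISA.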

A short description of series [7]: Incubation with 10% FBS. It counts as in vitro ADME, bovine. The conditions noted are these: 37 C, 16 h, LC-MS.

Chain of NOD1 (Q9Y239 whole entry): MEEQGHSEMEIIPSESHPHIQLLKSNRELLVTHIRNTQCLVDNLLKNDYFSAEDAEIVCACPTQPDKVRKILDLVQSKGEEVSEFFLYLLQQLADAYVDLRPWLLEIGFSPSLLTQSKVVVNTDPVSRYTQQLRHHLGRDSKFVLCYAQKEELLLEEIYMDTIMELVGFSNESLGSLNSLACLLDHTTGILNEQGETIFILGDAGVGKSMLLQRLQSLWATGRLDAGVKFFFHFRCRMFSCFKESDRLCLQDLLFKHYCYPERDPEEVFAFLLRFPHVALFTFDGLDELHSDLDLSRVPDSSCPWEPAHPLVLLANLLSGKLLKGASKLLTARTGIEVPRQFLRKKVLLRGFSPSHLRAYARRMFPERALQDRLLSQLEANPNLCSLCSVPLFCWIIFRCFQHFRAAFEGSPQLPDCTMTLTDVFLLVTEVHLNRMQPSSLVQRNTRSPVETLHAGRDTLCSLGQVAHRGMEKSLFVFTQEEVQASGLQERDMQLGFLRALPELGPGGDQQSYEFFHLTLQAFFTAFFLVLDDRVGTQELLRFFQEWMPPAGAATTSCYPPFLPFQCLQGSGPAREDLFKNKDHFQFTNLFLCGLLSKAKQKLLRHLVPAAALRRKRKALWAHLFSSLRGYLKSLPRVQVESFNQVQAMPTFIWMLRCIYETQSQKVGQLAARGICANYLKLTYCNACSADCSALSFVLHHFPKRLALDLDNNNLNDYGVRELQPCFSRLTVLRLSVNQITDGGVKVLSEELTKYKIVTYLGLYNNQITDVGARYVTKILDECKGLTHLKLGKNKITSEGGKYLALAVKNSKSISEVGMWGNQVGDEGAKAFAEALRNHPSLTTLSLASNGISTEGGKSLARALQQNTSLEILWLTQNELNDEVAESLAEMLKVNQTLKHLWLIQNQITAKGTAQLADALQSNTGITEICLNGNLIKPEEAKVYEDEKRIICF

As for `CC(=O)N[C@H]1C(O)O[C@H](CO)[C@@H](O)[C@@H]1O[C@H](C)C(=O)O` (some centres unmarked) [M, N-acetylmuramic acid, reference compound], the “Immuno-stimulatory activity (TNF-α, IL-6) in RAW264.7 (in words)” value in series [1] is recorded as “less potent”. In addition, in series [2], the “NOD1 activation in HEK-Blue reporter cells (in words)” value is recorded as “unable to activate NOD1/2”. In series [3], the “Immuno-stimulatory activity (TNF-α, IL-6) in BMDMs (in words)” value is on record as “less potent”. The “NOD2 activation in HEK-Blue reporter cells (in words)” value in series [4] is on record as “unable to activate NOD1/2”. As to `CC(=O)N[C@H]1C(O)O[C@H](CO)[C@@H](O)[C@@H]1O[C@H](C)C(=O)N[C@@H](C)C(=O)N[C@H](CCC(=O)O)C(N)=O` (stereo partly drawn) [MDP, N-acetylmuramyl-L-Ala-D-isoGln, reference compound], the “TNF-α and IL-6 production in Tlr4-/- BMDMs (in words)” value in series [5] was “still trigger comparable proinflammatory cytokine production”. Turning to `CCOC(=O)C1=CCCC[C@H]1S(=O)(=O)Nc1ccc(F)cc1Cl` [TAK-242], in series [6], the “Effect of TLR inhibitor on GM-triggered TNF-α production” value is given as “suppressed GM-triggered TNF-α production”. Take `CC(=O)N[C@H]1C(O)O[C@H](CO)[C@@H](O)[C@@H]1O[C@H](C)C(=O)N[C@@H](C)C(=O)N[C@H](CCC(=O)O)C(=O)O` (some centres unmarked) [M-AE]: the “NOD2 activation in HEK-Blue reporter cells (in words)” value in series [4] was “potent NOD2 activation similar to the model ligand MDP”. Turning to M-AEKAA, the “Degradation on incubation with 10% FBS” value in series [7] is “reliably yields the expected degradation products: M and AEKAA”.
